ChEMBL document CHEMBL3875191, “Enhanced potency of bivalent small molecule gp41 inhibitors” (Bioorg Med Chem, 2017)
pIC50, pKd, pKi: −log10 of the molar value. Calls of active or inactive are those of the source. The rule behind the calls is not given here.

Key:
[1] = (§1) Inhibition of HIV1 gp41-induced cell-cell fusion between HXB2 viral envelope expressing human HL2/3 cells to CXCR4-tropic expressing TZM-bl cells after 6 hrs by LTR luciferase reporter gene assay; type: cell-based; details: Human immunodeficiency virus 1, HL2/3, 6 h
Method in brief: (§2)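 TZM-bl target cells (CD4, CCR5, CXCR4; HIV-1 LTR-driven firefly luciferase) at 25,000/well, cultured overnight, then given serially diluted inhibitor. 50,000 HL2/3 effector cells (HXB2 Env, Tat, Rev) were added and fusion ran 6 h in reduced-serum medium with 1% DMSO final. Luciferase was read, with 1% DMSO controls with and without HL2/3, in triplicate.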

[2] = test system: MAGI; assay: (§3) Inhibition of HIV1 Ba-L gp41-induced virus-cell fusion between HIV1 Ba-L to MAGI cells expressing CCR5-tropic treated 3 hrs post infection measured after 48 hrs by beta-galactosidase based chemiluminescence assay; details: Human immunodeficiency virus 1
[3] = as §3; details: Human immunodeficiency virus 1, Ba-L
[4] = test system: Human immunodeficiency virus 1; assay: Binding affinity to wild type HIV-1 Fe2(env2.0)3 peptide model of gp41 hydrophobic pocket at compound to peptide ratio of 1:1 by surface plasmon resonance assay
Method in brief: (§4)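 CM5 chip activated with EDC/NHS then PDEA; FeII(envC)3 (bpy-HR1 peptide ending in D-Cys, 5 µM in 25 mM Tris-acetate pH 7.0) coupled by disulfide. Blocked with L-cysteine, then washed with 1 mM ferrous ammonium sulfate. Reference surface lacked receptor. Analytes run at 0.098–50 µM in 20 mM Hepes, 150 mM NaCl, pH 7.0, 1% DMSO. Association 60 s, dissociation 300 s, DMSO bracketing. Kinetics fit to Langmuir 1:1 and 1:2 models.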

[5] = Inhibition of fluorescently labeled C-terminal HR2 probe peptide binding to wild type HIV-1 Fe(env2.0)3 peptide model of gp41 hydrophobic pocket at compound to protein ratio of 1:1 by fluorescence assay; design: species or system Human immunodeficiency virus 1
[6] = Cytotoxicity against human HL2/3 cells assessed as decrease in cell viability by alamar blue/presto blue assay; type: toxicity, cell-based
Method in brief: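 Cell viability read with resazurin reagent (Alamar Blue or Presto Blue) under the same culture conditions as cell-cell fusion. TZM-bl targets (25,000/well, cultured overnight) with serially diluted compound, plus 50,000 HL2/3 effectors/well. 6 h in reduced-serum medium, 1% DMSO final.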

[7] = test system: MAGI; assay: (§5) Inhibition of HIV1 3B gp41-induced virus-cell fusion between HIV1 3B to MAGI cells expressing CXCR4-tropic treated 3 hrs post infection measured after 48 hrs by beta-galactosidase based chemiluminescence assay; details: Human immunodeficiency virus 1
[8] = as §5; details: Human immunodeficiency virus 1, 3B
[9] = Ratio of Kd for wild type HIV-1 Fe2(env2.0)3 peptide model of gp41 hydrophobic pocket assessed as dissociation constant for first binding interaction to Ka for wild type HIV-1 Fe2(env2.0)3 peptide model of gp41 hydrophobic pocket assessed as association constant for first binding interaction; design: species or system Human immunodeficiency virus 1
[10] = Inhibition of fluorescently labeled C-terminal HR2 probe peptide binding to wild type HIV-1 Fe(env2.0)3 peptide model of gp41 hydrophobic pocket assessed as inhibition constant for second binding interaction at compound to protein ratio of 1:2 by fluorescence assay; design: species or system Human immunodeficiency virus 1
[11] = Inhibition of fluorescently labeled C-terminal HR2 probe peptide binding to wild type HIV-1 Fe(env2.0)3 peptide model of gp41 hydrophobic pocket assessed as inhibition constant for first binding interaction at compound to protein ratio of 1:2 by fluorescence assay; design: species or system Human immunodeficiency virus 1
[12] = test system: HL2/3; assay: as §1; type: cell-based; details: Human immunodeficiency virus 1; method in brief: as §2
[13] = test system: Human immunodeficiency virus 1; assay: Binding affinity to wild type HIV-1 HXB2 Fe2(env2.0)3 peptide model of gp41 hydrophobic pocket at <10 uM by surface plasmon resonance assay; method in brief: as §4
[14] = test system: Human immunodeficiency virus 1; assay: Binding affinity to wild type HIV-1 HXB2 Fe2(env2.0)3 peptide model of gp41 hydrophobic pocket at >10 uM by surface plasmon resonance assay; method in brief: as §4

| Structure (SMILES) | pIC50 [1] | IC90 [2] | pIC50 [3] | RUmax [4] | pKi [5] | CC50 [6] | IC90 [7] | pIC50 [8] | pKd [9] | pKi [10] | pKi [11] | IC90 [12] | Activity [13] | Activity [14] |
| --- | --- | --- | --- | --- | --- | --- | --- | --- | --- | --- | --- | --- | --- | --- |
| O=C(CCc1c[nH]c2ccccc12)NCCCCCC(=O)Nc1ccc(C(=O)N[C@@H](Cc2c[nH]c3ccccc23)C(=O)O)cc1OCc1ccc(Cl)cc1 | 5.66 | 26.5 µM | 4.89 | 93 | 5.47 | > 100 µM | 27.1 µM | 4.84 |  |  |  |  |  |  |
| Nc1ccc(C(=O)N[C@@H](Cc2c[nH]c3ccccc23)C(=O)O)cc1OCc1ccc(Cl)cc1 | 4.62 |  |  | 56 | 4.82 | > 50 µM |  |  |  |  |  |  |  |  |
| O=C(CCC(=O)Nc1ccc(C(=O)N[C@@H](Cc2c[nH]c3ccccc23)C(=O)O)cc1OCc1ccc(Cl)cc1)NCCOCCOCCOCCNC(=O)CCC(=O)Nc1ccc(C(=O)N[C@@H](Cc2c[nH]c3ccccc23)C(=O)O)cc1OCc1ccc(Cl)cc1 | 6.40 |  |  | 157 | 5.07 to 5.28 | > 100 µM |  | 5.29 | 4.37 |  |  |  |  |  |
| O=C(CCC(=O)Nc1ccc(C(=O)N[C@@H](Cc2c[nH]c3ccccc23)C(=O)O)cc1OCCc1c[nH]c2ccccc12)NCCOCCOCCOCCNC(=O)CCC(=O)Nc1ccc(C(=O)N[C@@H](Cc2c[nH]c3ccccc23)C(=O)O)cc1OCCc1c[nH]c2ccccc12 | 6.22 | > 100 µM | 5.44 | 160 | 5.64 to 6.00 | > 100 µM | 70 µM | 5.42 | 4.49 | 6.70 | 4.70 |  |  |  |
| Nc1ccc(C(=O)N[C@@H](Cc2c[nH]c3ccccc23)C(=O)O)cc1OCCc1c[nH]c2ccccc12 | 4.66 | > 50 µM | < 4.30 | 59 | 5.14 | > 50 µM | > 50 µM | < 4.30 |  |  |  | 80 µM | Active | Active |
| O=C(CCc1c[nH]c2ccccc12)NCCCCCC(=O)Nc1ccc(C(=O)N[C@@H](Cc2c[nH]c3ccccc23)C(=O)O)cc1OCCc1c[nH]c2ccccc12 | 5.89 | 31.1 µM | 4.86 | 95 | 5.92 | > 100 µM | 30.5 µM | 4.76 |  |  |  |  |  |  |
